Experimental findings from ChEMBL document CHEMBL3351630, “ent-Kaurane diterpenes from the stem bark of Annona vepretorum (Annonaceae) and cytotoxic evaluation” (Bioorg Med Chem Lett, 2014) are described below.

pIC50: −log10 of the molar value.

As usually defined, the pIC50 is −log10 of the IC50, conventionally taken in molar units. A high value points to a small IC50.

One assay deals with HepG2. Put plainly: Cytotoxicity against human HepG2 cells after 72 hrs by alamar blue assay. Type of assay: functional, cell-based. As to conditions: HepG2, 72 h. The essentials:
(§1)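 Tumour lines grown in RPMI-1640 with 10% FBS, 2 mM L-glutamine, gentamycin, at 37°C/5% CO2, mycoplasma-free, used in exponential growth. Alamar blue added 4 h before end, absorbance 570/600 nm. IC50 by nonlinear regression, three independent experiments in duplicate.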
(Resazurin is reduced to fluorescent resorufin, in cell work by metabolically active cells.)

The subject of another assay is PBMC. Put plainly: Cytotoxicity against concanavalin-A stimulated human PBMC after 72 hrs by alamar blue assay. It counts as cell-based. Summed up: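 ConA 10 µg/mL added at culture start; compounds (0.39–25 µg/mL, DMSO) added after 24 h, 72 h incubation. Alamar blue added 24 h before end, absorbance 570/600 nm. IC50 by nonlinear regression, three independent experiments in duplicate.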

A short description of assay [1]: Cytotoxicity against mouse B16F10 cells after 72 hrs by alamar blue assay. Type of assay: functional, cell-based. The note with it: B16-F10, 72 h. The essentials: as §1
Assay [2] deals with K562. Put plainly: Cytotoxicity against human K562 cells after 72 hrs by alamar blue assay. The note with it: K562, 72 h. Type of assay: functional, cell-based. The essentials: as §1
Assay [3] in a line: Cytotoxicity against human HL60 cells after 72 hrs by alamar blue assay. Type of assay: functional, cell-based. As to conditions: HL-60, 72 h. Summed up: as §1
The test system of assay [4] is K562. Put plainly: Selectivity index, ratio of IC50 for concanavalin-A stimulated human PBMCs to IC50 for human K562 cells. Summed up:
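SI calculated as IC50 in ConA-stimulated PBMC divided by IC50 in K562, both from 72 h alamar blue assays.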

Regarding `C=C1C[C@@]23CC[C@@H]4C(C)(C)[C@H](O)CC[C@@]4(C)[C@@H]2CC[C@H]1C3`, the pIC50 with HepG2 is 4.17; with PBMC, 4.65; in assay [1] it was 4.18; in the assay on K562 [2], 4.99; in assay [3], 4.47.

With `C=C1C[C@@]23CC[C@@H]4[C@](C)(CO)[C@H](O)CC[C@@]4(C)[C@@H]2CC[C@H]1C3`, the pIC50 in the assay on HepG2 was 4.09; with PBMC, 4.53; in assay [1], 4.09; in the assay with K562 [2], 4.09; in assay [3] it was 4.09.

As to `C=C1C[C@@]23CC[C@@H]4[C@](C)(C=O)[C@H](O)CC[C@@]4(C)[C@@H]2CC[C@H]1C3`, the pIC50 with HepG2 was 4.29; with PBMC it was 4.62; in assay [1], 4.16; in the assay with K562 [2], 5.08; in assay [3] it was 4.48. Besides, in the assay on K562 [4], the “Ratio IC50” value turned out to be 2.9.

Consider `COc1cccc2c1C(=O)c1c(O)c3c(c(O)c1C2=O)C[C@@](O)(C(=O)CO)C[C@@H]3O[C@H]1C[C@H](N)[C@H](O)[C@H](C)O1` [DOXORUBICIN], for which the pIC50 in the assay with HepG2 was 6.38; in the assay with PBMC it was 5.03; in assay [1], 5.37; in the assay with K562 [2], 5.90; in assay [3], 5.82. Further, the “Ratio IC50” value in the assay with K562 [4] came out at 7.5.

With `C=C1C[C@@]23CC[C@H]4[C@@](C)(CCC[C@@]4(C)C(=O)O)[C@@H]2CC[C@@H]1C3` [KAURENOIC ACID], the pIC50 was 4.29 with HepG2; 4.09 in the assay with PBMC; 4.26 in assay [1]; 4.14 in the assay with K562 [2]; 4.36 in assay [3].

Turning to `C=C1C[C@@]23CC[C@@H]4C(C)(C)[C@H](OC(C)=O)CC[C@@]4(C)[C@@H]2CC[C@H]1C3`, the pIC50 (in the assay on HepG2; in the assay on PBMC; in assay [1]; with K562 [2]; in assay [3]) was under 4.12 each time.

For `C=C1C[C@@]23CC[C@H]4[C@@](C)(CC[C@@H](O)[C@@]4(C)C(=O)O)[C@@H]2CC[C@H]1C3`, the pIC50 in the assay with HepG2 was under 4.10; with PBMC, under 4.10; in assay [1], under 4.10; in the assay with K562 [2] it was 4.20; in assay [3], 4.12.
